As usually defined, the inhibition is the change of the read-out against control, counted positive when it falls.

Structures are written as SMILES. Active and inactive are the calls of the source. The rule behind the calls is not given here.

The values that follow come from ChEMBL document CHEMBL4229342, “Synthesis of novel proxyphylline derivatives with dual Anti-Candida albicans and anticancer activity” (Eur J Med Chem, 2018).

Test [1] deals with Candida albicans. Briefly: Inhibition of biofilm formation of Candida albicans ATCC 90028 at 20 uM […] by XTT assay. It counts as functional. Background: Formazan colour is commonly taken as a measure of viable cells.
Test [2] has as its system Candida albicans. The test is described as follows: Induction of apoptosis in Candida albicans ATCC 90028 protoplast assessed as viable cells at 20 uM after 48 hrs Annexin V-FITC/propidium iodide staining based flow cytometric analysis (reference value: 96.38 +/- 2.05%). It counts as functional. In general terms: In flow cytometry, cells or beads pass a laser one at a time.

For test [3], the system named is Candida albicans. Briefly: Induction of apoptosis in Candida albicans ATCC 90028 protoplast assessed as early apoptotic cells at 20 uM after 48 hrs Annexin V-FITC/propidium iodide staining based flow cytometric analysis (reference value: 3.00 +/- 1.65%). It counts as functional.
Test [4] has as its system Candida albicans. Briefly: Antifungal activity against Candida albicans ATCC 90028 infected in Galleria mellonella larvae infected with 20 uM compound pre-treated cell suspensions assessed as larvae survival incubated in dark for 144 hrs at 30 degC and measured every 24 hrs (reference value: 80%). It counts as functional.
In test [5] the test system is Candida albicans. The test is described as follows: Antifungal activity against Candida albicans ATCC 90028 infected in Galleria mellonella larvae infected with 20 uM compound pre-treated cell suspensions assessed as reduction in larval hemocytes incubated in dark for 144 hrs at 30 degC and measured every 24 hrs by hematoxylin and eosin staining-based light microscopic analysis. It counts as functional, organism-based.

Test [6] concerns Candida albicans. Briefly: Antifungal activity against Candida albicans ATCC 90028 infected in Galleria mellonella larvae infected with 20 uM compound pre-treated cell suspensions assessed as reduction in fat body formation in dark for 144 hrs at 30 degC and measured every 24 hrs by hematoxylin and eosin staining-based light microscopic analysis. It counts as functional, organism-based.

The subject of test [7] is Candida albicans. Briefly: Antifungal activity against Candida albicans ATCC 90028 infected in Galleria mellonella larvae infected with 20 uM compound pre-treated cell suspensions assessed as reduction in fungal cell nodules in dark for 144 hrs at 30 degC and measured every 24 hrs by hematoxylin and eosin staining-based light microscopic analysis. It counts as functional, organism-based.

Test [8] concerns Candida albicans. The test is described as follows: Antibiofilm activity in Candida albicans ATCC 90028 assessed as late apoptotic morphological changes by measuring reddish-orange fluorescence at 20 uM after 18 hrs by acridine orange/ethidium bromide staining-based confocal laser scanning fluorescence microscopic analysis. It counts as functional, organism-based.
The test system of test [9] is Candida albicans. Briefly: Disruption of cell wall in Candida albicans SC5314 assessed as decrease in chitin level by measuring chitin mean staining index at 20 uM after 18 hrs by calcofluor white staining-based flow cytometric analysis (reference value: 496 +/- 51). It counts as functional.
The test system of test [10] is Candida albicans. Briefly: Disruption of cell wall in Candida albicans SC5314 assessed as decrease in chitin level by measuring chitin mean staining index at 0.07 uM after 18 hrs by calcofluor white staining-based flow cytometric analysis (reference value: 496 +/- 51). It counts as functional.
Test [11] relates to Candida albicans. The test is described as follows: Induction of apoptosis in Candida albicans ATCC 90028 planktonic forms assessed as increase in DNA damage at 4 ug/ml by ethidium bromide staining based gel electrophoresis and confocal laser scanning microscopy. It counts as functional, organism-based.
Test [12] relates to Candida albicans. The test is described as follows: Induction of apoptosis in Candida albicans ATCC 90028 planktonic forms assessed as accumulation at subG1 phase at 4 to 16 ug/ml by ethidium bromide staining based gel electrophoresis and confocal laser scanning microscopy. It counts as functional, organism-based.
In test [13] the test system is Candida albicans. The test is described as follows: Induction of apoptosis in Candida albicans ATCC 90028 planktonic forms assessed as effect on DNA content of necrotic cells at 4 to 16 ug/ml by ethidium bromide staining based gel electrophoresis and confocal laser scanning microscopy. It counts as functional, organism-based.
Test [14] in a line: In-vitro chitinolytic activity of the compound assessed as p-nitrophenyl release from N-acetyl-beta-D-glucosaminide at 20 uM by chitinolytic activity assay. It counts as functional.
Test [15] concerns Candida albicans. Briefly: Induction of endochitinase release in Candida albicans ATCC 90028 assessed as p-nitrophenyl release from triacetylochitotriose substrate A at 20 uM by chitinolytic activity assay. It counts as functional, organism-based.
Test [16] has as its system Candida albicans. Briefly: Induction of exochitinase release in Candida albicans ATCC 90028 assessed as p-nitrophenyl release from chitobioside substrate C at 20 uM by chitinolytic activity assay. It counts as functional, organism-based.
Test [17] relates to Candida albicans. The test is described as follows: Inhibition of biofilm formation of Candida albicans ATCC 90028 at 248 uM […] by XTT assay. It counts as functional.
Test [18] concerns Candida albicans. The test is described as follows: Induction of apoptosis in Candida albicans ATCC 90028 protoplast assessed as early apoptotic cells at 248 uM after 48 hrs Annexin V-FITC/propidium iodide staining based flow cytometric analysis (reference value: 3.00 +/- 1.65%). It counts as functional.
Test [19] deals with Candida albicans. The test is described as follows: Induction of apoptosis in Candida albicans ATCC 90028 protoplast assessed as necrotic cells at 248 uM after 48 hrs Annexin V-FITC/propidium iodide staining based flow cytometric analysis (reference value: 0.33 +/- 0.20%). It counts as functional.
Test [20] has as its system Candida albicans. The test is described as follows: Disruption of cell wall in Candida albicans SC5314 assessed as decrease in chitin level by measuring chitin mean staining index at 248 uM after 18 hrs by calcofluor white staining-based flow cytometric analysis (reference value: 496 +/- 51). It counts as functional.
Test [21] relates to Candida albicans. The test is described as follows: Antifungal activity against Candida albicans ATCC 90028 assessed as reduction in cell viability at 38 uM after 48 hrs in presence of ergosterol by XTT assay. It counts as functional.
The subject of test [22] is Candida albicans. The test is described as follows: Antifungal activity against Candida albicans ATCC 90028 infected in Galleria mellonella larvae infected with 31 uM compound pre-treated cell suspensions assessed as cocoon formation incubated in dark for 144 hrs at 30 degC and measured every 24 hrs (reference value: 65%). It counts as functional.
For test [23], the system named is Candida albicans. The test is described as follows: Antifungal activity against Candida albicans ATCC 90028 infected in Galleria mellonella larvae infected with 31 uM compound pre-treated cell suspensions assessed as reduction in larval hemocytes incubated in dark for 144 hrs at 30 degC and measured every 24 hrs by hematoxylin and eosin staining-based light microscopic analysis. It counts as functional, organism-based.

The subject of test [24] is Candida albicans. Briefly: Antifungal activity against Candida albicans ATCC 90028 infected in Galleria mellonella larvae infected with 31 uM compound pre-treated cell suspensions assessed as reduction in fungal burden in dark for 144 hrs at 30 degC and measured every 24 hrs by hematoxylin and eosin staining-based light microscopic analysis. It counts as functional, organism-based.

Test [25] concerns Candida albicans. The test is described as follows: Antibiofilm activity in Candida albicans ATCC 90028 assessed as increase in chitin distribution within biofilm cells at 248 uM after 18 hrs by calcofluor white staining-based confocal laser scanning microscopic analysis. It counts as functional, organism-based.
For test [26], the system named is Candida albicans. The test is described as follows: Antibiofilm activity in Candida albicans ATCC 90028 assessed as beta-glucan uniform distribution at 248 uM after 18 hrs by Congo red staining-based confocal laser scanning microscopic analysis. It counts as functional, organism-based. In a few lines:
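Mature C. albicans biofilm cells were stained with 2% Congo Red to detect β-glucan exposure. They were imaged by confocal laser scanning microscopy as fluorescence and fluorescence/DIC overlays. Treated biofilms were compared with untreated control biofilm.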

Test [27] has as its system Candida albicans. The test is described as follows: Antibiofilm activity in Candida albicans ATCC 90028 assessed as early apoptotic morphological changes by measuring crescent-shaped nuclei at 248 uM after 18 hrs by acridine orange/ethidium bromide staining-based confocal laser scanning fluorescence microscopic analysis. It counts as functional. Summed up:
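Unfixed biofilm cells were dual-stained in situ with acridine orange and ethidium bromide, each at 100 µg/mL. Confocal fluorescence and DIC imaging scored green AO nuclei, crescent-shaped chromatin, reddish-orange late apoptotic/necrotic cells and EB uptake, against untreated control biofilm. […]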

In test [28] the test system is Candida albicans. The test is described as follows: Induction of apoptosis in Candida albicans ATCC 90028 planktonic forms assessed as increase in DNA damage at 1 ug/ml by ethidium bromide staining based gel electrophoresis and confocal laser scanning microscopy. It counts as functional, organism-based.
Test [29] concerns Candida albicans. The test is described as follows: Induction of apoptosis in Candida albicans ATCC 90028 planktonic forms assessed as effect on DNA content of necrotic cells at 1 to 128 ug/ml by ethidium bromide staining based gel electrophoresis and confocal laser scanning microscopy. It counts as functional, organism-based.

The compound `CC(Cn1cnc2c1c(=O)n(C)c(=O)n2C)OCc1cn(CCCn2nc3c(Br)c(Br)c(Br)c(Br)c3n2)nn1` (centres undefined) displayed an inhibition at 20 µM in test [1] of 47%. For the same compound, the Activity is 2.87% in test [2], 2.87% in test [3] and 0.01 to 0.03 µmol/min in [14]. In addition, the survival at 20 µM in test [4] is 100%. Moreover, the result in test [5], in test [6], in [7], in test [8] and in [11] was Active. Also, the Activity_index was 370 in test [9] and 53 in test [10]. Also, the result in test [12], in test [13], in test [15] and in test [16] was inactive.
`CC(CN1c2ccccc2Sc2ccccc21)OC(=O)OC(C)Cn1cnc2c1c(=O)n(C)c(=O)n2C` (centres undefined) had an inhibition at 248 µM in [17] of 61%. Also, the Activity in [18] is reported as 1.2%; in [19], 95.9%; in [21], 92%; in test [22], 98%. Besides, in test [20], the Activity_index is reported as 550. In addition, the outcome in test [23], in test [24] and in test [25] was Active. In addition, the outcome in test [26], in test [28] and in [29] was inactive. For the same compound, the “fold change (FC)” value in [27] worked out at 2.
